Blank lines part the entries; values can stand above or below the molecule they belong to.
Key:
[1] = target: T1, Glycogen synthase kinase 3 (Plasmodium falciparum (isolate 3D7)) (UniProt O77344); test: Inhibition of Plasmodium falciparum GSK3 at 1 uM measured after 2 hrs by luciferin-based luminescence assay relative to control; values are per cent of control
T1 sequence (whole entry): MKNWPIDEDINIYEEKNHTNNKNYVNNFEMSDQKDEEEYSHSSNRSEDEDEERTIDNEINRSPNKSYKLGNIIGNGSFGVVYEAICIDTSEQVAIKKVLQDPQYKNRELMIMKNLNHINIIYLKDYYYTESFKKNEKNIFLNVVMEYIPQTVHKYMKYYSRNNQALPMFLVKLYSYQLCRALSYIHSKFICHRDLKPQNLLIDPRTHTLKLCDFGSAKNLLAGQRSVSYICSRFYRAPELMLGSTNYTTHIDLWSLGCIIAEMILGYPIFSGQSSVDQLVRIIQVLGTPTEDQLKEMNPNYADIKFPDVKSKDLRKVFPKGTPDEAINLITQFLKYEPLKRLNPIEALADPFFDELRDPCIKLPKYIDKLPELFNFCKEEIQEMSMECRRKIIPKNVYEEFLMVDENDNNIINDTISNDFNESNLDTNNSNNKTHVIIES

[2] = Inhibition of Plasmodium falciparum PK6 measured after 2 hrs by luciferin-based luminescence assay
[3] = tested on: HepG2; test: Cytotoxicity against human HepG2 cells assessed as reduction in cell viability at 2 uM measured after 48 hrs by cell titre glo luminescence assay; assay type: toxicity, cell-based; conditions: hepg2, 48 h
Method in brief: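 HepG2 cells in DMEM with 10% FBS, seeded at 4000 cells/well and incubated overnight at 37 °C, 5% CO2. Compound added in quadruplicate with constant DMSO, then 48 h incubation. Viability by CellTiter-Glo luminescence, reported as % viable cells; average of two experiments in quadruplicate.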

[4] = tested on: Plasmodium falciparum; test: Antiplasmodial activity against Plasmodium falciparum 3D7 infected in human erythrocytes assessed as reduction in parasite growth incubated for 72 hrs by SYBR green I fluorescence based assay; assay type: functional, organism-based; conditions: 3D7, 72 h
Method in brief: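 P. falciparum 3D7 synchronized by sorbitol at ring stage, set to 2% parasitemia and 2% hematocrit. Compounds dosed at 0–5 μM as 2-fold dilutions in triplicate. Controls were quinacrine 500 nM and 0.5% DMSO. Incubation 72 h at 37 °C in 3% O2/5% CO2/92% N2, then SYBR Green I lysis for 24 h in the dark. Fluorescence ex 485/em 535; normalized to controls; EC50 from dose–response fit.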

[5] = Kinetic solubility of the compound in PBS buffer at pH 7.4; assay type: physicochemical
[6] = tested on: Plasmodium falciparum; test: Antiplasmodial activity against blood stage plasmodium falciparum assessed as inhibition of parasite growth; assay type: functional, organism-based
[7] = tested on: Plasmodium falciparum; test: Inhibition of Plasmodium falciparum PK6 at 1 uM measured after 2 hrs by luciferin-based luminescence assay relative to control; values are per cent of control
[8] = Inhibition of Plasmodium falciparum PKG incubated for 30 mins […]

IC50 [2]: 14 nM
Compound: Cc1cnc(Nc2ccc(C(=O)N3CCC(N4CCCC4)CC3)cc2)nc1-c1ccc(Cl)s1
cell viability remaining [3]: 65%
EC50 [4]: 576 nM

IC50 [2]: 460 nM
Kinetic_solubility [5]: 19.4 µg/mL
Compound: O=C(c1ccc(Nc2nccc(-c3cc4ccccc4s3)n2)cc1)N1CCC(N2CCCC2)CC1
cell viability remaining [3]: 103%
EC50 [4]: 280 nM

IC50 [2]: 317 nM
Compound: O=C(c1ccc(Nc2nccc(-c3cc4ccccc4o3)n2)cc1)N1CCC(N2CCCC2)CC1

IC50 [2]: 329 nM
Compound: O=C(c1ccc(Nc2nccc(-c3ccccc3)n2)cc1)N1CCC(N2CCCC2)CC1

IC50 [2]: 563 nM
Compound: O=C(c1ccc(Nc2nccc(-c3ccc(CO)s3)n2)cc1)N1CCC(N2CCCC2)CC1

IC50 [2]: 182 nM
Compound: O=C(c1ccc(Nc2nccc(-c3nccs3)n2)cc1)N1CCC(N2CCCC2)CC1

IC50 [2]: 415 nM
Compound: O=C(c1ccc(Nc2nccc(-c3ccc(-c4ccccc4)s3)n2)cc1)N1CCC(N2CCCC2)CC1

IC50 [2]: 28 nM
Compound: Cc1ccc(-c2nc(Nc3ccc(C(=O)N4CCC(N5CCCC5)CC4)cc3)ncc2C)s1

IC50 [2]: 222 nM
Compound: Cc1ccc(-c2ccnc(Nc3ccc(C(=O)N4CCC(N5CCCC5)CC4)cc3)n2)s1

IC50 [2]: 115 nM
Compound: O=C(c1ccc(Nc2nccc(-c3cc4ccccc4s3)n2)cc1)N1CCC(N2CCCCC2)CC1

IC50 [2]: 11 nM
Compound: O=C(c1ccc(Nc2ncc(Cl)c(-c3ccc(Cl)s3)n2)cc1)N1CCC(N2CCCC2)CC1
cell viability remaining [3]: 34%
EC50 [4]: 552 nM

IC50 [2]: 14 nM
Compound: Cc1ccc(-c2nc(Nc3ccc(C(=O)N4CCC(N5CCCC5)CC4)cc3)ncc2Cl)s1

IC50 [2]: 359 nM
Compound: O=C(c1ccc(Nc2nccc(-c3ccc4ccccc4c3)n2)cc1)N1CCC(N2CCCC2)CC1
cell viability remaining [3]: 82%
EC50 [4]: 541 nM

IC50 [2]: 292 nM
Compound: O=C(c1ccc(Nc2nccc(-c3ccc(COCC(F)(F)F)s3)n2)cc1)N1CCC(N2CCCC2)CC1
cell viability remaining [3]: 87%
EC50 [4]: 810 nM

IC50 [2]: 768 nM
Compound: O=C(c1ccc(Nc2nccc(-c3ccco3)n2)cc1)N1CCC(N2CCCC2)CC1

IC50 [2]: 236 nM
Compound: O=C(c1ccc(Nc2nccc(-c3cccs3)n2)cc1)N1CCC(N2CCCC2)CC1

IC50 [2]: 645 nM
Compound: Cn1cc(-c2ccnc(Nc3ccc(C(=O)N4CCC(N5CCCC5)CC4)cc3)n2)cn1

IC50 [2]: 130 nM
Compound: O=C(c1ccc(Nc2nccc(-c3ccc(Cl)s3)n2)cc1)N1CCC(N2CCCC2)CC1

IC50 [2]: 382 nM
Compound: O=C(c1ccc(Nc2nccc(-c3ccc(Cl)c(Cl)c3)n2)cc1)N1CCC(N2CCCC2)CC1

Further lines, the molecule ahead of its results:

Compound: c1ccc(CNc2nccc(-c3cc4ccccc4s3)n2)cc1
residual activity [1]: 100%

Compound: O=C(O)c1ccc(Nc2nccc(-c3cc4ccccc4s3)n2)cc1
residual activity [1]: 33%

Compound: O=C(c1ccc(Nc2ncc(Br)c(-c3cc4ccccc4s3)n2)cc1)N1CCC(N2CCCC2)CC1
IC50 [2]: 57 nM
cell viability remaining [3]: 47%
EC50 [4]: 300 nM

Compound: c1ccc2sc(-c3ccnc(Nc4ccc(CN5CCC(N6CCCC6)CC5)cc4)n3)cc2c1
IC50 [2]: 173 nM
cell viability remaining [3]: 97%
EC50 [4]: 60 nM

Compound: CCCN(C)C1CCN(C(=O)c2ccc(Nc3nccc(-c4cc5ccccc5s4)n3)cc2)CC1
IC50 [2]: 181 nM

Compound: CN(C)C1CCN(C(=O)c2ccc(Nc3nccc(-c4cc5ccccc5s4)n3)cc2)CC1
IC50 [2]: 216 nM

Compound: Cc1ccc(-c2nc(Nc3ccc(C(=O)NCCCN4CCOCC4)cc3)ncc2Cl)s1
IC50 [2]: 16 nM
cell viability remaining [3]: 54%
EC50 [4]: 2600 nM

Compound: O=C(c1ccc(Nc2nccc(-c3cc4ccccc4s3)n2)cc1)N1CCC(N2CC[C@@H](O)C2)CC1
IC50 [2]: 243 nM

Compound: CS(=O)(=O)CCCNC(=O)c1ccc(Nc2nccc(-c3cc4ccccc4s3)n2)cc1
IC50 [2]: 215 nM

Compound: CC(C)n1cnc2c(NCc3ccccc3)nc(NCCO)nc21
IC50 [6]: 130000 nM

Compound: Clc1ccccc1Nc1nccc(-c2cc3ccccc3s2)n1
residual activity [1]: 100%

Compound: c1ccc(Nc2nccc(-c3cc4ccccc4s3)n2)cc1
residual activity [1]: 100%

Compound: O=C(NCCCN1CCOCC1)c1ccc(Nc2nccc(-c3cc4ccccc4s3)n2)cc1
IC50 [2]: 156 nM

Compound: COc1cnc(Nc2ccc(C(=O)N3CCC(N4CCCC4)CC3)cc2)nc1-c1cc2ccccc2s1
IC50 [2]: 294 nM

Compound: O=C(NC1CC1)c1ccc(Nc2nccc(-c3cc4ccccc4s3)n2)cc1
IC50 [2]: 407 nM

Compound: COc1ccc(Nc2nccc(-c3cc4ccccc4s3)n2)cc1
residual activity [7]: 88%
residual activity [1]: 97%

Compound: N#Cc1cnc(Nc2ccc(C(=O)N3CCC(N4CCCC4)CC3)cc2)nc1-c1cc2ccccc2s1
IC50 [2]: 77 nM
cell viability remaining [3]: 84%
EC50 [4]: 322 nM

Compound: O=C(c1ccc(Nc2ncc(Cl)c(-c3cc4ccccc4s3)n2)cc1)N1CCC(N2CCCC2)CC1
IC50 [2]: 19 nM
cell viability remaining [3]: 61%
EC50 [4]: 991 nM

Compound: Cc1cnc(Nc2ccc(C(=O)N3CCC(N4CCCC4)CC3)cc2)nc1-c1cc2ccccc2s1
IC50 [2]: 45 nM
cell viability remaining [3]: 66%
EC50 [4]: 760 nM

Compound: COc1cccc(Nc2nccc(-c3cc4ccccc4s3)n2)c1
residual activity [1]: 97%

Compound: CN1CCN(C(=O)c2ccc(Nc3nccc(-c4cc5ccccc5s4)n3)cc2)CC1
IC50 [2]: 339 nM

Compound: Clc1cccc(Nc2nccc(-c3cc4ccccc4s3)n2)c1
residual activity [1]: 89%

Compound: Clc1ccc(Nc2nccc(-c3cc4ccccc4s3)n2)cc1
residual activity [7]: 92%
residual activity [1]: 89%

Compound: Cc1cn2c(-c3ccnc(NCC4CC4)n3)c(-c3ccc(F)c(NS(C)(=O)=O)c3)nc2cc1CN(C)C
IC50 [8]: 2.1 nM

Compound: COC(=O)c1ccc(Nc2nccc(-c3cc4ccccc4s3)n2)cc1
residual activity [7]: 78%
residual activity [1]: 71%

Compound: O=C(c1ccc(Nc2ncc(C3CC3)c(-c3cc4ccccc4s3)n2)cc1)N1CCC(N2CCCC2)CC1
IC50 [2]: 114 nM
cell viability remaining [3]: 55%
EC50 [4]: 646 nM

Compound: CN(C)CCCNC(=O)c1ccc(Nc2nccc(-c3cc4ccccc4s3)n2)cc1
IC50 [2]: 319 nM

Compound: CN1CCN(CCCNC(=O)c2ccc(Nc3nccc(-c4cc5ccccc5s4)n3)cc2)CC1
IC50 [2]: 153 nM

Compound: O=C(NCCCN1CCOCC1)c1ccc(Nc2ncc(Cl)c(-c3ccc(Cl)s3)n2)cc1
IC50 [2]: 8 nM
cell viability remaining [3]: 65%
EC50 [4]: 1400 nM

Compound: CN1CCC(NC(=O)c2ccc(Nc3nccc(-c4cc5ccccc5s4)n3)cc2)CC1
IC50 [2]: 340 nM

Compound: Cc1cnc(Nc2ccc(C(=O)NCCCN3CCOCC3)cc2)nc1-c1ccc(Cl)s1
IC50 [2]: 12 nM

Compound: O=C(c1ccc(Nc2nccc(-c3cc4ccccc4s3)n2)cc1)N1CCNCC1
IC50 [2]: 398 nM

Compound: COc1ccccc1Nc1nccc(-c2cc3ccccc3s2)n1
residual activity [1]: 100%

Compound: O=C(c1ccc(Nc2ncc(F)c(-c3cc4ccccc4s3)n2)cc1)N1CCC(N2CCCC2)CC1
IC50 [2]: 66 nM
cell viability remaining [3]: 79%
EC50 [4]: 607 nM

Compound: O=C(c1ccc(Nc2nccc(-c3cc4ccccc4s3)n2)cc1)N1CCC(N2CC[C@H](O)C2)CC1
IC50 [2]: 264 nM
